Experimental data published in ChEMBL document CHEMBL1799916, “Novel 3,5-bis(bromohydroxybenzylidene)piperidin-4-ones as coactivator-associated arginine methyltransferase 1 inhibitors: enzyme selectivity and cellular activity” (J Med Chem, 2011).
Activity calls are given as the source filed them. The calls are words filed in the database; no cut-off is given here.

Tests used:
[1] = molecular target: T1, Histone-arginine methyltransferase CARM1 (Homo sapiens) (UniProt Q86X55); test: Inhibition of CARM1-mediated methylation of histone H3 at 100 uM after 90 mins by scintillation counting in presence of S-adenosyl-l-[methyl-3H]methionine
T1 sequence (whole entry): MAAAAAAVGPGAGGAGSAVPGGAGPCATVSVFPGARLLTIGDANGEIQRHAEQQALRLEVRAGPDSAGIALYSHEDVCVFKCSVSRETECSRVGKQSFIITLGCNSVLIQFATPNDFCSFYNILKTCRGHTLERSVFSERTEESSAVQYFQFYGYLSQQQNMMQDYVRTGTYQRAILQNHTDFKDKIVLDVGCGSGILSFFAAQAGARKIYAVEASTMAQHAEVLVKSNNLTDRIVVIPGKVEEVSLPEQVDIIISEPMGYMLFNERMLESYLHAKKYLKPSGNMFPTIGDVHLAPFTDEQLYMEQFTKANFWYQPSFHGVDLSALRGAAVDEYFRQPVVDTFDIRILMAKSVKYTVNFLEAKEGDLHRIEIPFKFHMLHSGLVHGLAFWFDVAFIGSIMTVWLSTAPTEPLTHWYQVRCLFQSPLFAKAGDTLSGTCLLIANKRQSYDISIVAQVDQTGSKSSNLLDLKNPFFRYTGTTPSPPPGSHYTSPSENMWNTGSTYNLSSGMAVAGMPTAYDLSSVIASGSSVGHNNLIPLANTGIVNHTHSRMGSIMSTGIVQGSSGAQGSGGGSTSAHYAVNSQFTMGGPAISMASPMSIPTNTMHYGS
In short: (§1)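 Compound at 100 μM with 0.1–0.2 μM recombinant enzyme and 0.5–1.5 μM substrate in PBS pH 7.4 containing [³H]AdoMet. Incubated 30 °C for 90 min, then SDS-PAGE, PVDF transfer and overnight film fluorography. Ponceau-stained substrate bands cut out and dpm counted by liquid scintillation.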

[2] = molecular target: Histone-lysine N-methyltransferase, H3 lysine-79 specific (Homo sapiens) (UniProt Q8TEK3); test: Inhibition of DOTL1-mediated methylation of nucleosome at 100 uM after 90 mins by scintillation counting in presence of S-adenosyl-l-[methyl-3H]methionine; in short: as §1
[3] = molecular target: T2, Histone-arginine methyltransferase CARM1 (Homo sapiens, UniProt Q86X55); test: Inhibition of CARM1-mediated methylation of PABP1 after 90 mins by scintillation counting in presence of S-adenosyl-l-[methyl-3H]methionine
T2 sequence (Q86X55 whole entry): T1 sequence (whole entry)

[4] = molecular target: T3, Histone-lysine N-methyltransferase EHMT2 (Homo sapiens) (UniProt Q96KQ7); test: Inhibition of G9a-mediated methylation of histone H3 at 100 uM after 90 mins by scintillation counting in presence of S-adenosyl-l-[methyl-3H]methionine; in short: as §1
T3 sequence (whole entry): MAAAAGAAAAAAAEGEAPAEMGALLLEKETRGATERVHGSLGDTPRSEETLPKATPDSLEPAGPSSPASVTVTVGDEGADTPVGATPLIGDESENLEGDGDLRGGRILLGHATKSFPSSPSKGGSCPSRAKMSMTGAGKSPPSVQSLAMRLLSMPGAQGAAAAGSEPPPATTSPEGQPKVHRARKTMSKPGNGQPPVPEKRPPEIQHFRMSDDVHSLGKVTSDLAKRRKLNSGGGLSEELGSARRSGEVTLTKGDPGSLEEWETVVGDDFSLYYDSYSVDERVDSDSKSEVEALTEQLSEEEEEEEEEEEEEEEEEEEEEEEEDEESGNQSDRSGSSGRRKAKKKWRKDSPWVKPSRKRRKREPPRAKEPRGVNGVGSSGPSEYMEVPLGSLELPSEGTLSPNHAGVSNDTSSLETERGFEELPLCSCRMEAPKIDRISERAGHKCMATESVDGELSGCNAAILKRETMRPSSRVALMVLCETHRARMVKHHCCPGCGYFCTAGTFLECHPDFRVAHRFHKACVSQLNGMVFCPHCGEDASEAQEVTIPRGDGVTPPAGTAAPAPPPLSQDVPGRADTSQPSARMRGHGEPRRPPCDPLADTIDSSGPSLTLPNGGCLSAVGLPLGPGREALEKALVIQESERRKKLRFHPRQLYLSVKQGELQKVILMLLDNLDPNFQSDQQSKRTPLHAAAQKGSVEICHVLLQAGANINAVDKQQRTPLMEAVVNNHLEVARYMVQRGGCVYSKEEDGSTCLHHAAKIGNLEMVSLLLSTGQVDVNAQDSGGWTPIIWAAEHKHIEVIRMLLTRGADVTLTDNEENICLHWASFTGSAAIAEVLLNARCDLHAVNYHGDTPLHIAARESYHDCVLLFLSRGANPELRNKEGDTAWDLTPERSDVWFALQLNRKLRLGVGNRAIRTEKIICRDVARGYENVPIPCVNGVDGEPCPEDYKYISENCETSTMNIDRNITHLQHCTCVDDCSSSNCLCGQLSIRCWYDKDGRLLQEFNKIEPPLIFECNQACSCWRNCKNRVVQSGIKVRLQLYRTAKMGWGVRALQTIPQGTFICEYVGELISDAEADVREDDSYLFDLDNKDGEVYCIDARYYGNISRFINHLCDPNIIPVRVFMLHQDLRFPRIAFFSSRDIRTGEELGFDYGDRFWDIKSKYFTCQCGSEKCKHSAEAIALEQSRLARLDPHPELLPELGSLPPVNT

[5] = molecular target: T1, Histone-arginine methyltransferase CARM1 (Homo sapiens); test: Inhibition of CARM1-mediated methylation of CA150 at 100 uM after 90 mins by scintillation counting in presence of S-adenosyl-l-[methyl-3H]methionine; in short: as §1
[6] = molecular target: T4, Histone-lysine N-methyltransferase SETD7 (Homo sapiens, UniProt Q8WTS6); test: Inhibition of SET7-mediated methylation of histone H3 after 90 mins by scintillation counting in presence of S-adenosyl-l-[methyl-3H]methionine
T4 sequence (Q8WTS6 whole entry): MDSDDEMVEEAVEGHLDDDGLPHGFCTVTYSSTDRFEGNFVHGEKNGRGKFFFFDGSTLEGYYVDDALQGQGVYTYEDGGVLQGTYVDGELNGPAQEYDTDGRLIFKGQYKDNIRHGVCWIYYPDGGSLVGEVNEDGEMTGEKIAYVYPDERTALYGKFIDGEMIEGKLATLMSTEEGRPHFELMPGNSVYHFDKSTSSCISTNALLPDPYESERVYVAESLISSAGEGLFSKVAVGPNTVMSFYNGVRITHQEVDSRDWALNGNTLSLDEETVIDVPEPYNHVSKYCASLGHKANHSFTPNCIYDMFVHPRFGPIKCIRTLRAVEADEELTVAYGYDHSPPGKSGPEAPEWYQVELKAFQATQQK

[7] = molecular target: T1, Histone-arginine methyltransferase CARM1 (Homo sapiens); test: Inhibition of CARM1-mediated methylation of SMB at 100 uM after 90 mins by scintillation counting in presence of S-adenosyl-l-[methyl-3H]methionine; in short: as §1

Sequence of Histone-lysine N-methyltransferase, H3 lysine-79 specific (Homo sapiens) (Q8TEK3 whole entry, looked up): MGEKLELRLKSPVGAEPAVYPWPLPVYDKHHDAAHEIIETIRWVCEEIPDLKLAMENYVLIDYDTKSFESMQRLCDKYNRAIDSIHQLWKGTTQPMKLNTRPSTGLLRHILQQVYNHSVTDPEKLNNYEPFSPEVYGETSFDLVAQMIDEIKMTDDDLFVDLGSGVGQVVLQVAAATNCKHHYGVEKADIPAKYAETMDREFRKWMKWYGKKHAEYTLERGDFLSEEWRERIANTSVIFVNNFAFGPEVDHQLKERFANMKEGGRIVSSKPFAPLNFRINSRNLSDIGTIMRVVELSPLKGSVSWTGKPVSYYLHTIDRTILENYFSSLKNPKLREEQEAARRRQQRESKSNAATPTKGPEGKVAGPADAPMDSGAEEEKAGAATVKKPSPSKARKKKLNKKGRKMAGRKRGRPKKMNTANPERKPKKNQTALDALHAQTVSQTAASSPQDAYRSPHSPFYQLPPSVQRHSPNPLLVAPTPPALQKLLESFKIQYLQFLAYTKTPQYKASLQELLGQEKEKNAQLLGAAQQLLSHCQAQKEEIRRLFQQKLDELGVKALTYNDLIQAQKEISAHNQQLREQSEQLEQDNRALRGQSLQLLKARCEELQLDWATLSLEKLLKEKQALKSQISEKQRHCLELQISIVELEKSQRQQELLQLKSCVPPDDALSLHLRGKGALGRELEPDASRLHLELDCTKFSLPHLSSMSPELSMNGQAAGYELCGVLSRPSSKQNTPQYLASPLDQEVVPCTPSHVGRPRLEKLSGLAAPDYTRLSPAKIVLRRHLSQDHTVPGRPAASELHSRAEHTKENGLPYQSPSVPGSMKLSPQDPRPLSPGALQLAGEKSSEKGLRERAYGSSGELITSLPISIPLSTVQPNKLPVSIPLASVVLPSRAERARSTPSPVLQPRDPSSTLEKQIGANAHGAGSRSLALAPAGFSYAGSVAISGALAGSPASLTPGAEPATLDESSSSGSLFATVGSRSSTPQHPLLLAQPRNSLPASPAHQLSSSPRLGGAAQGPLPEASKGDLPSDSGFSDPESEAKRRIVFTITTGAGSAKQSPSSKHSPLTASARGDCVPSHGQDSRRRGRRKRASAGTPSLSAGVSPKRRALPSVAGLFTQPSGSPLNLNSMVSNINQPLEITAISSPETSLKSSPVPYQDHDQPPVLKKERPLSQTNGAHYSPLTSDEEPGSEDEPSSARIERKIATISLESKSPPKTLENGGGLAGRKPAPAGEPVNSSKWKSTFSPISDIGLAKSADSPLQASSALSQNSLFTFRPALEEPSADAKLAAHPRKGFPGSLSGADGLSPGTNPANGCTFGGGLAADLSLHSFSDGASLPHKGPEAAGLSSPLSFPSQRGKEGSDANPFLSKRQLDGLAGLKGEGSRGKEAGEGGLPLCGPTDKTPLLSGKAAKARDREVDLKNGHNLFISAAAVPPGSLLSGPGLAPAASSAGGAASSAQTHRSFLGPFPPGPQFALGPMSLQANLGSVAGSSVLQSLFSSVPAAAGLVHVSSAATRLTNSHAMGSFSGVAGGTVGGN

Row | inhibition [1] | inhibition [2] | IC50 [3] [µM] | inhibition [4] | inhibition [5] | IC50 [6] [µM] | inhibition [7] | Structure (SMILES)
1 | Active | inactive | 8.1 | inactive | Active | 174 | Active | O=C1/C(=C/c2ccc(O)c(Br)c2)CN(Cc2cccc(Cl)c2)C/C1=C\c1ccc(O)c(Br)c1
2 | Active | inactive | 8.6 | inactive | Active | > 667 | Active | O=C1/C(=C/c2ccc(O)c(Br)c2)CN(Cc2ccccc2)C/C1=C\c1ccc(O)c(Br)c1
3 | Active | inactive | 14.4 | inactive | Active | 149 | Active | O=C1/C(=C/c2ccc(O)c(Br)c2)CN(CC(=O)c2ccccc2)C/C1=C\c1ccc(O)c(Br)c1
